Results from publication PMC6468299 (Nucleic Acids Research, 2019).
Read-outs that look alike come from different tables or passages of the source.

Legend:
DNA polymerase α (Pol-α) = molecular target: T1, DNA polymerase α (Pol-α) (Homo sapiens, UniProt P09884); assay: DNA polymerase inhibition assay, Pol-α; assay type: biochemical
T1 sequence (P09884 1-1462): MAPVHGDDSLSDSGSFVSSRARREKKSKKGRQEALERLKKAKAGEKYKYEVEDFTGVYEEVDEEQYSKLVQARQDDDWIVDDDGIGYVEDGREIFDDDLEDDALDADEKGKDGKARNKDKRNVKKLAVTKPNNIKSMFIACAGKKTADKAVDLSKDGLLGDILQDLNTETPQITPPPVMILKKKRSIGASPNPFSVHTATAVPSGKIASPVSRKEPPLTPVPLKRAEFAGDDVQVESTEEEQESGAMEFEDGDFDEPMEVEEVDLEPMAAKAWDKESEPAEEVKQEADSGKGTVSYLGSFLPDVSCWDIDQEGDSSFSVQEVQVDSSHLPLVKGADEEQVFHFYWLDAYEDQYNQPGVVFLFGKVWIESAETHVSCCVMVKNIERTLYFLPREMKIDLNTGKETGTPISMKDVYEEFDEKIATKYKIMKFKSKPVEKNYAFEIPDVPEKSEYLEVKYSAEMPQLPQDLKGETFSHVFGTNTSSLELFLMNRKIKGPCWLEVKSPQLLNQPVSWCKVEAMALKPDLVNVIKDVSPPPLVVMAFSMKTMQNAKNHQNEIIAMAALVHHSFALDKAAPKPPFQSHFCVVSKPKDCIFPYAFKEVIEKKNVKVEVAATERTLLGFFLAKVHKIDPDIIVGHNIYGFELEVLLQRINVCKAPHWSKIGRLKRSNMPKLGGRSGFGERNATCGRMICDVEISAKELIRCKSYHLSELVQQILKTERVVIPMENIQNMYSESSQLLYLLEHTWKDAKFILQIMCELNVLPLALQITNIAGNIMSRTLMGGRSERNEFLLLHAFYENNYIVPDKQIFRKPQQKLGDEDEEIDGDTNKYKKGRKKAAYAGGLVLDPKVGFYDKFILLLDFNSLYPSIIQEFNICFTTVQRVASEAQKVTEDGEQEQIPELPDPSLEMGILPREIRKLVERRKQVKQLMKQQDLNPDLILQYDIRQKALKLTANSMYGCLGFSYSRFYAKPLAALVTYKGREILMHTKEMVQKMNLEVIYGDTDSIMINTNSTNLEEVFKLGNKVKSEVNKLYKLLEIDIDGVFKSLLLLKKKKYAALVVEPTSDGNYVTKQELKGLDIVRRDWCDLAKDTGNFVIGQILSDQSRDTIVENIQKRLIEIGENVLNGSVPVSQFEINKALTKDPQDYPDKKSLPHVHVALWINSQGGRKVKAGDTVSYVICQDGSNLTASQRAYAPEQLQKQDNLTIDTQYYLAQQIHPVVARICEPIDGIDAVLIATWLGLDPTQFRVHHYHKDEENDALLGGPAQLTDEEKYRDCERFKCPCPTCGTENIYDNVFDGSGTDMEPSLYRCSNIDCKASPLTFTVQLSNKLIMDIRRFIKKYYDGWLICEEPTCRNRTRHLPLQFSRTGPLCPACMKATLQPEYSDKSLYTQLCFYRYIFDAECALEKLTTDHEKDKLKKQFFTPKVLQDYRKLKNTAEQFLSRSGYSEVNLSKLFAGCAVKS

DNA polymerase β (Pol-β) = DNA polymerase β (Pol-β) (Homo sapiens, UniProt P06746); assay: DNA polymerase inhibition assay, Pol-β; assay type: biochemical; details: 1 h, 3H-dTTP incorporation
Summary of the method: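 Reactions contained 25 μM each dATP/dCTP/dGTP, 25 nM TTP plus 1 μCi ³H-TTP, 160 nM template/primer, and serially diluted test nucleotide (0–200 μM). Incubation was 1 h at 37°C. DNA was TCA-precipitated, washed and counted; inhibition was taken from reduced incorporation. ddNTPs served as positive control.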

DNA polymerase γ (Pol-γ) = molecular target: T2, DNA polymerase γ (Pol-γ) (Homo sapiens, UniProt P54098); assay: DNA polymerase inhibition assay, Pol-γ; assay type: biochemical; details: 1 h, 3H-dTTP incorporation
T2 sequence (P54098 1-1239): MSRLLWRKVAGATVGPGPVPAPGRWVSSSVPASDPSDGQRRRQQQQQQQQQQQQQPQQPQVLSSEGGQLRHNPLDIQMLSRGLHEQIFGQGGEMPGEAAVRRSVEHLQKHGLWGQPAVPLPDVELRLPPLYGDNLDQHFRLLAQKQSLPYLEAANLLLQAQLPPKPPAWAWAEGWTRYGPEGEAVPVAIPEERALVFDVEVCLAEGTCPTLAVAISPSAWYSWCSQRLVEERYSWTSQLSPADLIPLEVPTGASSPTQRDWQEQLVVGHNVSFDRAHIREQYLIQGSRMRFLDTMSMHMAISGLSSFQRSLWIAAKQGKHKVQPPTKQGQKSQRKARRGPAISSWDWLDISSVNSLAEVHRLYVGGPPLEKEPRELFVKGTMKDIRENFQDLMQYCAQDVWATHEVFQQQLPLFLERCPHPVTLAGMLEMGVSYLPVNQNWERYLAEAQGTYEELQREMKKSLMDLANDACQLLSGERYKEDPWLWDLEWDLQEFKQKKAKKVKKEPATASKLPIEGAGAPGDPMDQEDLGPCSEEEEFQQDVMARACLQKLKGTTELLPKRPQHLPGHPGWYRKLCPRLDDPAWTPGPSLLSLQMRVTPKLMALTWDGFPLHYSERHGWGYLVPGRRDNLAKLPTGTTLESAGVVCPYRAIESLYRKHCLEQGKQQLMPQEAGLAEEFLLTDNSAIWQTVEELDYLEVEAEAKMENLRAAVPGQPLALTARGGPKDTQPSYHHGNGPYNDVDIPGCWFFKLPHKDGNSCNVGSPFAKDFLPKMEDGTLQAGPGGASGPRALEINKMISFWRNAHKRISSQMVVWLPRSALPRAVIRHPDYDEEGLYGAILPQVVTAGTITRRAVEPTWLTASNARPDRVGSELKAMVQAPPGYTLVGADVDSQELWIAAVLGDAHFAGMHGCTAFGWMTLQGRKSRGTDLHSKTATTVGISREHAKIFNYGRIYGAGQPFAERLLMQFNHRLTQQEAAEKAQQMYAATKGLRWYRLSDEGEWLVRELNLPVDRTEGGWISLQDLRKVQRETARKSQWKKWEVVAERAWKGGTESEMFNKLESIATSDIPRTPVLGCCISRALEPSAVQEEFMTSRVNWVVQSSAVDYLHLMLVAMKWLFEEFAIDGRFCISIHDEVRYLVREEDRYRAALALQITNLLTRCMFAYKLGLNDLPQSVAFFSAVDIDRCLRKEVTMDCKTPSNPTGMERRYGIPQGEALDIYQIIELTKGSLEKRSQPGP
Summary of the method: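 Reactions contained 25 μM each dATP/dCTP/dGTP, 25 nM TTP plus 1 μCi ³H-TTP, 160 nM template/primer, and serially diluted test nucleotide (0–200 μM). Incubation was 1 h at 37°C, stopped with TCA (10% final). DNA was precipitated 40 min at 4°C, washed and scintillation-counted; inhibition was taken from reduced radioactivity.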

[1] = Cytotoxicity, sulforhodamine B assay, HepG2; assay type: cell-based, human; details: human, HepG2 cells (liver), day 11, four doses
Summary of the method: (§1)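 Cells were grown 1 week in glucose- or galactose-containing medium, then seeded in 96-well plates. iCell cardiomyocytes were seeded on gelatin-coated plates and grown 5 days. Test compounds in 1:1 ethanol:water were added at each media change on days 0, 3, 7 and 10 (four doses), at up to 250 μM. Final ethanol was 2.5% at 250 μM and 1% otherwise. Total protein was read by sulforhodamine B on day 11. CC50 was fitted from triplicates.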

[2] = Cytotoxicity, sulforhodamine B assay, SkMC; assay type: cell-based, human; details: human, SkMC cells (muscle), CC50, SkMC, day 11
Summary of the method: as §1

[3] = Cytotoxicity, sulforhodamine B assay, Caki-1; assay type: cell-based, human; details: human, Caki-1 cells (kidney), day 11
Summary of the method: as §1

[4] = Cytotoxicity, sulforhodamine B assay, Molt-4; assay type: cell-based, human; details: human, Molt-4 cells (blood), day 11
Summary of the method: as §1

[5] = Cytotoxicity, sulforhodamine B assay, COLO 205; assay type: cell-based, human; details: human, COLO 205 cells (intestine), day 11
Summary of the method: as §1

[6] = Cytotoxicity, sulforhodamine B assay, SNB-78; assay type: cell-based, human; details: human, SNB-78 cells (CNS), day 11
Summary of the method: as §1

SNB-78 (CNS) = assay: Cytotoxicity, sulforhodamine B assay, SNB-78; assay type: cell-based, human; details: SNB-78
Summary of the method: as §1

[7] = Cytotoxicity, sulforhodamine B assay, iCell cardiomyocytes; assay type: cell-based; details: human, iCell cardiomyocytes (heart)
Summary of the method: as §1

[8] = Pol-α, 1 h, 3H-dTTP incorporation

Molecule: O=P(O)(O)OP(=O)(O)OP(=O)(O)OC[C@H]1O[C@@H](n2cnc3c(O)ncnc32)[C@H](F)[C@@H]1O [2′-F-ITP]
- IC50 (DNA polymerase α (Pol-α); [8]): > 200 µM
- IC90 (DNA polymerase α (Pol-α); [8]): > 200 µM
- IC50 (DNA polymerase β (Pol-β)): > 200 µM
- IC90 (DNA polymerase β (Pol-β)): > 200 µM
- IC50 (DNA polymerase γ (Pol-γ)): > 200 µM
- IC90 (DNA polymerase γ (Pol-γ)): > 200 µM

Molecule: C[C@@]1(CO)[C@H](O)CC[C@@]2(C)[C@H]1CC[C@H]1C[C@@H]3C[C@@]12CC[C@]3(O)CO [Aphidicolin, reference compound]
- IC90 (DNA polymerase α (Pol-α)): 16.5 µM

Molecule: CC(C)OC(=O)[C@H](C)N[P@](=O)(OC[C@H]1O[C@@H](n2ccc(=O)[nH]c2=O)[C@](C)(F)[C@@H]1O)Oc1ccccc1 [SOF, Sofosbuvir]
- CC50 at 11 days ([1]; CC50, HepG2, Galactose media): 97 µM
- CC50 at 11 days ([1]; CC50, HepG2, Glucose media): 114 µM
- CC50 at 11 days ([2]; Galactose media): > 250 µM
- CC50 at 11 days ([2]; Glucose media): > 250 µM
- CC50 at 11 days ([3]; CC50, Caki-1, Galactose media): > 250 µM
- CC50 at 11 days ([3]; CC50, Caki-1, Glucose media): > 250 µM
- CC50 at 11 days ([4]; CC50, Molt-4, Galactose media): > 250 µM
- CC50 at 11 days ([4]; CC50, Molt-4, Glucose media): > 250 µM
- CC50 at 11 days ([5]; CC50, COLO 205, Galactose media): 123 µM
- CC50 at 11 days ([5]; CC50, COLO 205, Glucose media): 155 µM
- CC50 at 11 days ([6]; CC50, SNB-78, Galactose media): 120 µM
- CC50 at 11 days ([6]; CC50, SNB-78, Glucose media): > 250 µM
- decrease of CC50 in galactose compared to glucose media (SNB-78 (CNS)): 2–10 fold
- CC50 at 11 days [7]: > 250 µM

Molecule: dideoxy nucleoside 5′ triphosphates [ddNTP, reference compound]
- IC50 (DNA polymerase β (Pol-β)): 0.06 µM
- IC90 (DNA polymerase β (Pol-β)): 0.65 µM
- IC50 (DNA polymerase γ (Pol-γ)): 0.35 µM
- IC90 (DNA polymerase γ (Pol-γ)): 8.65 µM
